From ChEMBL document CHEMBL2057189, “Functional characterization of recombinant hyoscyamine 6β-hydroxylase from Atropa belladonna” (Bioorg Med Chem, 2012)
Calls of active or inactive are those of the source. No cut-off for these calls is given here.

Legend:
Atropa belladonna [1] = assay: Inhibition of Atropa belladonna recombinant hycosamine 6beta-hydroxylase expressed in Escherichia coli using hyoscyamine as substrate assessed as inhibition of hydroxylated product formation at 0.1 mM after 1 hr by HPLC analysis
Method in brief: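 Purified AbH6H was assayed in 50 mM Tris/HCl pH 7.6 with 0.4 mM FeSO4, 4 mM ascorbate, 1 mM 2-oxoglutarate, 2 mg/mL catalase and 0.2 mM (−)-hyoscyamine, plus 0.1 mM analogue, at 34 °C. After Na2CO3 quench and EtOAc extraction, 6β-hydroxyhyoscyamine was quantified by C18 HPLC (UV 210 nm, water/H3PO4–MeOH gradient). Inhibition was scored as reduced product formation.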

Atropa belladonna [2] = assay: Activity at Atropa belladonna recombinant hycosamine 6beta-hydroxylase expressed in Escherichia coli assessed as hydroxylated product formation at 0.2 mM after 1 hr by ESI-MS analysis
Method in brief: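 Ni-NTA-purified His-tagged AbH6H, E. coli-expressed. Analogue at 0.2 mM final replaced (−)-hyoscyamine in 50 mM Tris/HCl pH 7.6 with 0.4 mM FeSO4, 4 mM sodium ascorbate, 1 mM 2-oxoglutaric acid and 2 mg/mL catalase at 34 °C. The reaction was quenched with saturated Na2CO3 (pH ~9.5) and extracted with EtOAc. Conversion to products was checked by ESI-MS.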

Atropa belladonna [3] = assay: Activity at Atropa belladonna recombinant hycosamine 6beta-hydroxylase epoxidase activity expressed in Escherichia coli assessed as scopolamine formation at 0.2 mM after 1 hr by ESI-MS analysis
Method in brief: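 C-terminally His6-tagged A. belladonna H6H expressed in E. coli JM109 and Ni-NTA purified. Substrate (0.2 mM final) incubated at 34 °C in 50 mM Tris/HCl pH 7.6 with 0.4 mM FeSO4, 4 mM sodium ascorbate, 1 mM 2-oxoglutarate and 2 mg/mL catalase. Quenched with saturated Na2CO3 to pH ~9.5 and extracted with EtOAc. Products detected by ESI-MS.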

Structure (SMILES) | inhibition (Atropa belladonna [1]) | Activity (Atropa belladonna [2]) | Activity (Atropa belladonna [3])
O=C(Cc1ccccc1)O[C@@H]1CC2CC[C@H](C1)O2 (single isomer, unassigned) | inactive | inactive | –
CN1C2CC[C@@H]1C[C@H](OC(=O)c1ccccc1)C2 (single isomer, unassigned) | – | Active | –
CN1C2CC[C@@H]1C[C@H](OC(=O)CCc1ccccc1)C2 (single isomer, unassigned) | inactive | inactive | –
CN(C)c1ccc(CC(=O)O[C@H]2C[C@H]3CC[C@@H](C2)N3C)cc1 | – | Active | –
C[N+]1(C)C2C[C@H](OC(=O)[C@H](CO)c3ccccc3)C[C@@H]1[C@H]1OC21 (single isomer, unassigned) | 7% | inactive | –
CN1[C@@H]2C=C[C@H]1C[C@@H](OC(=O)[C@H](CO)c1ccccc1)C2 | – | Active | Active
CN1CCC(OC(=O)Cc2ccccc2)CC1 | inactive | inactive | –
